Source: ChEMBL document CHEMBL3774382, “Design and synthesis of small molecule-sulfotyrosine mimetics that inhibit HIV-1 entry” (Bioorg Med Chem, 2016)

Experiments:
[1] = test system: Human immunodeficiency virus 1; test: Antiviral activity against HIV1 CXCR4-tropic strain HxB2 infected in human 293T cells after 48 hrs by neutralization assay; format: functional, organism-based; settings: Human immunodeficiency virus 1, HxB2, HEK-293T
Outline: (§1)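 Env-pseudotyped virus made by transfecting 293T cells with SG3denv plus an HIV-1 env plasmid. Medium changed at 24 h, supernatant harvested at 48 h, 0.45 μm filtered, stored at −80 °C. Two-fold serial inhibitor dilutions mixed with virus, then TZM-bl cells added. Incubated at 37 °C, 5% CO₂, fresh medium at 24 h. Luciferase read after lysis at 48 h post-infection. Single round. Tested up to 400 μM.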

[2] = test system: Human immunodeficiency virus 1; test: Antiviral activity against HIV1 dual CXCR4/CCR5-tropic strain 89.6 infected in human 293T cells after 48 hrs by neutralization assay; format: functional, organism-based; settings: Human immunodeficiency virus 1, 89.6, HEK-293T; outline: as §1
[3] = test system: Human immunodeficiency virus 1; test: Antiviral activity against HIV1 CCR5-tropic strain YU2 infected in human 293T cells after 48 hrs by neutralization assay; format: functional, cell-based; settings: Human immunodeficiency virus 1, isolate YU2, HEK-293T; outline: as §1
[4] = test system: Human immunodeficiency virus 1; test: Antiviral activity against HIV1 JRCSF infected in human 293T cells after 48 hrs by neutralization assay; format: functional, cell-based; settings: Human immunodeficiency virus 1, JRCSF ISOLATE, HEK-293T; outline: as §1
[5] = Therapeutic index, ratio of LC50 for human TZM-bl cells to IC50 for HIV1; format: cell-based; settings: read-out: TI
[6] = test system: Human immunodeficiency virus 1; test: Antiviral activity against HIV1 NL4-3 infected in human 293T cells after 48 hrs by neutralization assay; format: functional, organism-based; settings: Human immunodeficiency virus 1, NL4-3, HEK-293T; outline: as §1
[7] = Cytotoxicity against human TZM-bl cells at 500 uM; format: cell-based
[8] = Cytotoxicity against human TZM-bl cells; format: cell-based; settings: read-out: LC50 (the source's name)
[9] = Cytotoxicity against human TZM-bl cells at 200 to 500 uM; format: cell-based
[10] = test system: Human immunodeficiency virus 1; test: Antiviral activity against HIV1 CXCR4-tropic strain HxB2 infected in human 293T cells at 400 uM after 48 hrs by neutralization assay; format: functional, organism-based; outline: as §1
[11] = test system: Human immunodeficiency virus 1; test: Antiviral activity against HIV1 CCR5-tropic strain YU2 infected in human 293T cells at 400 uM after 48 hrs by neutralization assay; format: functional, cell-based, isolate YU2; outline: as §1
293T [12] = test: Inhibition of envelope gp120 in CCR5-tropic HIV1 YU2 infected in human 293T cells assessed as dose reduction index ratio at 1: 10 at 1:10 inhibitor to CCR5 Nt sulfated peptide (2 to 18) by single round neutralization assay; format: cell-based; settings: Human immunodeficiency virus type 1 (isolate YU2)
Outline: (§2)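 Single-round YU2 pseudovirus neutralization in TZM-bl cells with luciferase read-out. Virus treated with inhibitor alone, with sulfated CCR5 N-terminal peptide 2–18 alone, or with a constant-ratio mixture, two-fold serial dilutions starting near 30× the single-agent IC₅₀. The ratio approximates the ratio of single-agent IC₅₀s. Analysed by the Chou–Talalay method. DRI is IC₅₀ alone divided by IC₅₀ in combination. CI below 1, equal to 1 and above 1 mean synergy, additivity and antagonism.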

293T [13] = test: Inhibition of envelope gp120 in CCR5-tropic HIV1 YU2 infected in human 293T cells assessed as combination index at 1: 10 at 1:10 inhibitor to CCR5 Nt sulfated peptide (2 to 18) by single round neutralization assay; format: cell-based; settings: Human immunodeficiency virus type 1 (isolate YU2); outline: as §2
[14] = test system: Human immunodeficiency virus 1; test: Antiviral activity against HIV1 CCR5-tropic strain YU2 infected in human 293T cells at 500 uM after 48 hrs by neutralization assay; format: functional, cell-based, isolate YU2
[15] = Binding affinity to HIV immobilized envelop gp120 at 80 to 350 uM by surface plasmon resonance analysis; design: species or system Human immunodeficiency virus
[16] = test system: Human immunodeficiency virus 1; test: Antiviral activity against HIV1 JRCSF infected in human 293T cells after at 400 uM 48 hrs by neutralization assay; format: functional, cell-based, JRCSF ISOLATE; outline: as §1
[17] = test system: Human immunodeficiency virus 1; test: Antiviral activity against HIV1 dual CXCR4/CCR5-tropic strain 89.6 infected in human 293T cells at 400 uM after 48 hrs by neutralization assay; format: functional, organism-based; outline: as §1

Row | SMILES | IC50 [1] [µM] | IC50 [2] [µM] | IC50 [3] [µM] | IC50 [4] [µM] | IC50 [6] [µM] | also measured
1 | O=C1/C(=N\Nc2ccc3c(S(=O)(=O)O)cc(S(=O)(=O)O)cc3c2)C(c2ccccc2)=NN1c1nc(-c2ccc(OC(F)(F)F)cc2)cs1 | 14.2 | 14.8 | 52.8 | 29.8 | 10.7 | 
2 | CC1=NN(c2nc(-c3ccc(C)cc3)cs2)C(=O)/C1=N\Nc1ccc(S(=O)(=O)O)cc1 |  |  | 126 |  |  | 
3 | O=C1/C(=N\Nc2ccc3c(S(=O)(=O)O)cc(S(=O)(=O)O)cc3c2)C(c2ccccc2)=NN1c1nc(C(F)(F)F)cs1 | 6.8 | 2.4 | 27.9 | 5.8 | 6.3 | selectivity ratio [5]: 13; CC50 [8]: 370 µM; Activity [9]: Toxic
4 | CC1=NN(c2nc(C(F)(F)F)cs2)C(=O)/C1=N\Nc1ccc2c(S(=O)(=O)O)cc(S(=O)(=O)O)cc2c1 |  | 79.7 |  | 83.3 | 80.1 | IC50 [10]: Not Active; IC50 [11]: Not Active
5 | O=C1/C(=N\Nc2ccc3c(S(=O)(=O)O)cc(S(=O)(=O)O)cc3c2)C(c2ccccc2)=NN1c1nc(-c2ccc3c(c2)OCCO3)cs1 | 5.2 | 8.9 | 22.3 | 14.9 | 7.7 | Ratio (293T [12]): 1.2; selectivity ratio [5]: < 10; CC50 [8]: 70 µM; CI (293T [13]): 1.9
6 | COc1ccc(-c2csc(N3N=C(C)/C(=N\Nc4ccc(CS(=O)(=O)O)cc4)C3=O)n2)cc1 |  |  |  |  |  | IC50 [14]: Not Active
7 | COc1ccc(-c2csc(N3N=C(c4ccccc4)/C(=N/Nc4ccc5c(S(=O)(=O)O)cc(S(=O)(=O)O)cc5c4)C3=O)n2)cc1 | 7.5 | 3.2 | 24.7 | 10.2 | 5.8 | Kd [15]: 80 µM; Ratio (293T [12]): 1.3; selectivity ratio [5]: 10; CC50 [8]: 200 µM; CI (293T [13]): 2.3; Activity [9]: Toxic
8 | CC1=NN(c2nc(-c3ccc(C(F)(F)F)cc3)cs2)C(=O)/C1=N/Nc1ccc(S(=O)(=O)O)cc1 |  |  | 139 |  |  | 
9 | COc1ccc(OC)c(-c2csc(N3N=C(c4ccccc4)/C(=N/Nc4ccc5c(S(=O)(=O)O)cc(S(=O)(=O)O)cc5c4)C3=O)n2)c1 | 2.5 | 2.9 | 30.7 | 9.9 | 3.6 | selectivity ratio [5]: 16; Activity [7]: Non-toxic
10 | CN(C)c1ccc(-c2csc(N3N=C(c4ccccc4)/C(=N/Nc4ccc5c(S(=O)(=O)O)cc(S(=O)(=O)O)cc5c4)C3=O)n2)cc1 | 1.1 | 3.8 | 23.8 | 8 | 2.9 | Ratio (293T [12]): 1.2; selectivity ratio [5]: 13; CC50 [8]: 330 µM; CI (293T [13]): 2.5
11 | CC1=NN(c2nc(-c3cccc(Cl)c3)cs2)C(=O)/C1=N/Nc1ccc(S(=O)(=O)O)cc1 |  |  | 432 |  |  | 
12 | O=C1/C(=N\Nc2ccc3c(S(=O)(=O)O)cc(S(=O)(=O)O)cc3c2)C(c2ccccc2)=NN1c1nc(-c2ccccc2)cs1 | 3.6 | 8.4 | 43.7 | 30.7 | 7.1 | Kd [15]: 350 µM
13 | O=C1/C(=N\Nc2ccc3c(S(=O)(=O)O)cc(S(=O)(=O)O)cc3c2)C(c2ccccc2)=NN1c1nc(-c2nccs2)cs1 | 12 | 6.7 | 30.9 | 19.5 | 10.2 | 
14 | CC1=NN(c2nc(-c3ccc(OC(F)(F)F)cc3)cs2)C(=O)/C1=N/Nc1ccc(S(=O)(=O)O)cc1 |  |  | 400 |  |  | 
15 | CC1=NN(c2nc(-c3ccccc3)cs2)C(=O)/C1=N\Nc1cc(S(=O)(=O)O)cc2cc(S(=O)(=O)O)cc(S(=O)(=O)O)c12 | 36.8 |  |  | 47.6 |  | selectivity ratio [5]: < 10; IC50 [11]: Not Active; CC50 [8]: 200 µM; Activity [9]: Toxic
16 | CC1=NN(c2nc(-c3ccc(O)c(O)c3)cs2)C(=O)/C1=N/Nc1ccc(S(=O)(=O)O)cc1 |  |  | 512 |  |  | 
17 | COc1ccc(OC)c(-c2csc(N3N=C(C)/C(=N\Nc4ccc(S(=O)(=O)O)cc4)C3=O)n2)c1 |  |  | 189 |  |  | 
18 | CC1=NN(c2nc(-c3ccc(S(=O)(=O)O)cc3)cs2)C(=O)/C1=N/Nc1ccc(S(=O)(=O)O)cc1 |  |  |  |  |  | IC50 [14]: Not Active
19 | O=C1/C(=N\Nc2ccc(S(=O)(=O)O)cc2)C(c2ccccc2)=NN1c1nc(-c2ccccc2)cs1 |  |  |  |  |  | Activity [7]: Non-toxic

The next lines start with results.

Row | IC50 [1] [µM] | IC50 [2] [µM] | IC50 [3] [µM] | IC50 [4] [µM] | IC50 [6] [µM] | SMILES | also measured
20 | 8.1 | 9.2 | 53.8 | 22.1 | 7 | COc1ccc(-c2csc(N3N=C(C)/C(=N/Nc4ccc5c(S(=O)(=O)O)cc(S(=O)(=O)O)cc5c4)C3=O)n2)cc1 | selectivity ratio [5]: > 30; Activity [7]: Non-toxic
21 | 19.7 |  | 91.9 | 26.1 |  | CC1=NN(c2nc(-c3ccc(C(F)(F)F)cc3)cs2)C(=O)/C1=N\Nc1cc(S(=O)(=O)O)cc2cc(S(=O)(=O)O)cc(S(=O)(=O)O)c12 | 
22 | 9.4 | 14.6 | 62.4 | 24.1 | 11.2 | COc1ccc(-c2csc(N3N=C(COc4ccccc4)/C(=N/Nc4ccc5c(S(=O)(=O)O)cc(S(=O)(=O)O)cc5c4)C3=O)n2)cc1 | 
23 | 22.5 |  | 47.6 | 27 |  | COc1ccc(-c2csc(N3N=C(C)/C(=N/Nc4cc(S(=O)(=O)O)cc5cc(S(=O)(=O)O)cc(S(=O)(=O)O)c45)C3=O)n2)cc1 | 
24 | 51.1 | 101 | 137 | 64.8 | 33.1 | CC1=NN(c2nc(-c3ccccc3)cs2)C(=O)/C1=N\Nc1ccc2c(S(=O)(=O)O)cc(S(=O)(=O)O)cc2c1 | 
25 | 80 |  | 298 |  | 104 | COc1ccc(-c2csc(N3N=C(C(F)(F)F)/C(=N/Nc4ccc5c(S(=O)(=O)O)cc(S(=O)(=O)O)cc5c4)C3=O)n2)cc1 | IC50 [16]: Not Active; IC50 [17]: Not Active
26 | 18.7 |  | 80.8 | 32.3 |  | COc1ccc(-c2csc(N3N=C(c4ccccc4)/C(=N/Nc4cc(S(=O)(=O)O)cc5cc(S(=O)(=O)O)cc(S(=O)(=O)O)c45)C3=O)n2)cc1 | selectivity ratio [5]: > 30; Activity [7]: Non-toxic
27 | 10.1 | 22.3 | 74.9 | 36.2 | 15.6 | COCC1=NN(c2nc(-c3ccc(OC)cc3)cs2)C(=O)/C1=N\Nc1ccc2c(S(=O)(=O)O)cc(S(=O)(=O)O)cc2c1 | 
28 | 29.3 |  | 148 | 35.5 |  | O=C1/C(=N\Nc2cc(S(=O)(=O)O)cc3cc(S(=O)(=O)O)cc(S(=O)(=O)O)c23)C(c2ccccc2)=NN1c1nc(-c2ccccc2)cs1 | 
29 | 28.9 |  | 80.6 | 30.8 |  | O=C1/C(=N\Nc2cc(S(=O)(=O)O)cc3cc(S(=O)(=O)O)cc(S(=O)(=O)O)c23)C(c2ccccc2)=NN1c1nc(-c2ccc(C(F)(F)F)cc2)cs1 | 
